According to ChEMBL document CHEMBL2086225, “Demethylwedelolactone derivatives inhibit invasive growth in vitro and lung metastasis of MDA-MB-231 breast cancer cells in nude mice” (Eur J Med Chem, 2012):
Active and inactive are the calls of the source.

What was measured:
[1] = tested on: MDA-MB-231; test: Downregulation of MMP2 in human MDA-MB-231 cells at 50 uM by Western blot analysis; type: functional, cell-based
[2] = tested on: MDA-MB-231; test: Downregulation of MMP9 in human MDA-MB-231 cells at 50 uM by Western blot analysis; type: functional, cell-based
[3] = tested on: MDA-MB-231; test: Downregulation of MMP9 in human MDA-MB-231 cells at 10 uM by Western blot analysis; type: functional, cell-based
In short: (§1)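 MDA-MB-231 cells in DMEM with 10% FBS at 37 °C were treated for 12 h. Whole-cell lysates were made in RIPA buffer (pH 7.5) at 4 °C, then SDS-PAGE, nitrocellulose transfer, and immunoblotting for MMP-2 and MMP-9, with β-actin as loading control. Detection was by HRP secondary antibody and chemiluminescence. Relative band density was quantified by densitometry.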

[4] = tested on: MDA-MB-231; test: Downregulation of MMP2 in human MDA-MB-231 cells at 10 uM by Western blot analysis; type: functional, cell-based; in short: as §1
[5] = tested on: SK-HEP1; test: Antiinvasive activity against human SKHEP1 cells; type: functional, cell-based
[6] = tested on: MDA-MB-231; test: Downregulation of MMP9 expression in human MDA-MB-231 cells at 0.1 to 0.9 uM after 12 hrs by Western blot analysis; type: functional, cell-based
[7] = molecular target: Focal adhesion kinase 1 (Homo sapiens) (UniProt Q05397); test: Inhibition of FAK phosphorylation in human MDA-MB-231 cells after 12 hrs by Western blot analysis; type: cell-based
In short: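 Cells exposed 0–20 µM for 12 h; lysates in RIPA buffer immunoblotted with phospho-FAK, total FAK and β-actin antibodies; HRP secondary, chemiluminescence, densitometry.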

[8] = tested on: MDA-MB-231; test: Antimetastatic activity against human MDA-MB-231 cells assessed as inhibition of wound closure activity up to 20 uM at 12 hrs by scratch motility assay; type: functional, cell-based
[9] = molecular target: T1, NF-kappa-B inhibitor alpha (Homo sapiens) (UniProt P25963); test: Inhibition of IkappaBalpha phosphorylation in human MDA-MB-231 cells at 5 to 20 uM after 3 to 24 hrs by Western blot analysis; type: cell-based
T1 sequence (whole entry): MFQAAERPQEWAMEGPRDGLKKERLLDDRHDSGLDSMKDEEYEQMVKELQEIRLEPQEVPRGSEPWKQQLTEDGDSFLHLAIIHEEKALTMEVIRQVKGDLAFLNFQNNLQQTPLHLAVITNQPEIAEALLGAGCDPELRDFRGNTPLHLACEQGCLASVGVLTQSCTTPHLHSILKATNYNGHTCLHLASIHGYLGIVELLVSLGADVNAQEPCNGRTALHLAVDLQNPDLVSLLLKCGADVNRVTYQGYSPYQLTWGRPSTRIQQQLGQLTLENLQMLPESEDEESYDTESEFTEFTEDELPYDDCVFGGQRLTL
In short: (§2)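 For the time course, cells exposed to 20 µM for various times; for dose response, 5, 10 or 20 µM for 12 h. Lysates immunoblotted with phospho-IκB-α and total IκB-α antibodies, HRP secondary, chemiluminescence detection, densitometry.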

[10] = tested on: MDA-MB-231; test: Antiinvasive activity against human MDA-MB-231 cells xenografted in athymic nude BALB/c mouse assessed as decrease in lung weight at 5 and 20 mg/kg, ip administered 3 times per week starting 1 week prior to xenografting measured after 5 weeks relative to control; type: functional, organism-based; parameters: dose 20 mg/kg
In short: (§3)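 Female six-week-old BALB/c-nu mice (n = 6/group) dosed i.p. 3 times/week for 5 weeks (100 µl vehicle, or PBS). After 1 week, 1 × 10^6 cells injected into tail vein. Mice euthanized 4 weeks post-injection; lungs photographed, weighed, and H&E/hematoxylin sections examined for tumor cells. Means ± SD; one-way ANOVA with Dunnett's test.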

[11] = tested on: MDA-MB-231; test: Downregulation of MMP2 expression in human MDA-MB-231 cells at 5 to 20 uM after 12 hrs by Western blot analysis; type: functional, cell-based
In short: (§4)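 Cells exposed to 5, 10 or 20 µM for 12 h; lysed in RIPA buffer (pH 7.5) with protease/phosphatase inhibitors. 50–100 µg protein run on SDS-PAGE, transferred to nitrocellulose, probed with phospho-specific and total antibodies (β-actin loading control), HRP secondary, ECL detection, densitometry.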

[12] = molecular target: T1, NF-kappa-B inhibitor alpha (Homo sapiens); test: Inhibition of IkappaBalpha phosphorylation in human MDA-MB-231 cells after 12 hrs by Western blot analysis; type: cell-based; in short: as §2
[13] = tested on: MDA-MB-231; test: Antiinvasive activity against human MDA-MB-231 cells assessed as F-actin reorganization at 20 uM incubated 24 hrs post-serum starvation measured after 12 hrs by TRITC-conjugated phalloidin staining method; type: functional, cell-based
In short: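 Cells seeded, serum-starved (0.1%) overnight, then exposed for 12 h in DMEM with 10% FBS. Fixed in 4% paraformaldehyde 10 min, permeabilized with 0.1% Triton X-100 5 min, F-actin stained with TRITC-phalloidin (500 ng/ml) 1 h; imaged by fluorescence microscopy at 100×.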

[14] = molecular target: Matrix metalloproteinase-9 (Homo sapiens) (UniProt P14780); test: Inhibition of MMP9 in human MDA-MB-231 cells at 20 uM up to 12 hrs by gelatin-zymogrphy; type: cell-based
In short: (§5)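 Cells seeded at 4 × 10^5 cells/ml overnight, exposed to 20 µM for 0–12 h. Conditioned media run on 8% SDS-PAGE containing 0.1% gelatin (150 V, 3 h), SDS removed with 2% Triton X-100 washes, gels incubated in 10 mM CaCl2, 40 mM Tris-HCl pH 8.0 for 16 h at 37 °C, Coomassie-stained.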

[15] = molecular target: 72 kDa type IV collagenase (Homo sapiens) (UniProt P08253); test: Inhibition of MMP2 in human MDA-MB-231 cells at 20 uM up to 12 hrs by gelatin-zymogrphy; type: cell-based; in short: as §5
[16] = tested on: MDA-MB-231; test: Cytotoxicity against human MDA-MB-231 cells at 25 to 100 uM after 24 hrs by MTT assay; type: functional, cell-based
In short: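 Cells seeded at 5 × 10^4/well, grown 24 h in complete medium, exposed 0–100 µM for 24 h (control 0.2% DMSO). Medium replaced, MTT added for 4 h, formazan dissolved in DMSO, absorbance read at 570 nm.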

[17] = molecular target: Mitogen-activated protein kinase; ERK1/ERK2 (Homo sapiens) (UniProt P27361+P28482); test: Inhibition of ERK 1/2 phosphorylation in human MDA-MB-231 cells at 5 to 20 uM after 12 hrs by Western blot analysis; type: cell-based; in short: as §4
[18] = tested on: MDA-MB-231; test: Upregulation of TIMP2 expression in human MDA-MB-231 cells at 1.1 to 3.6 uM after 12 hrs by Western blot analysis; type: functional, cell-based
[19] = tested on: MDA-MB-231; test: Upregulation of TIMP1 expression in human MDA-MB-231 cells at 0.2 to 0.8 uM after 12 hrs by Western blot analysis; type: functional, cell-based
[20] = tested on: MDA-MB-231; test: Antiinvasive activity against human MDA-MB-231 cells pretreated for 12 hrs followed by compound-wash out measured after 12 hrs by Boyden chamber assay; type: functional, cell-based
In short: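 Cells pretreated 12 h, resuspended in serum-free medium (2 × 10^5 cells/ml) in upper chamber coated with Matrigel diluted 1:25; 10% FBS medium below. After 12 h, non-invaded cells removed; invaded cells methanol-fixed, Giemsa-stained, counted at 200× in 5 random fields per replicate (n = 4), averaged.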

[21] = tested on: MDA-MB-231; test: Antiinvasive activity against human MDA-MB-231 cells xenografted in athymic nude BALB/c mouse assessed as decrease in lung metastasis at 5 and 20 mg/kg, ip administered 3 times per week starting 1 week prior to xenografting measured after 5 weeks by hematoxylin-staining relative to control; type: functional, organism-based; parameters: dose 20 mg/kg; in short: as §3
[22] = tested on: MDA-MB-231; test: Antimetastatic activity against human MDA-MB-231 cells assessed as inhibition of anchorage-independent colony formation after 21 days by inverted microscopy; type: functional, cell-based
In short: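 Cells pretreated 0–20 µM for 24 h, then 5 × 10^3 cells suspended in 0.33% agarose with 10% FBS over 0.5% agarose base layer; grown at 37 °C, 5% CO2. Colonies counted after 21 days under inverted microscope at 40×; 3 independent experiments, means ± SD.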

[23] = tested on: MDA-MB-231; test: Antiinvasive activity against human MDA-MB-231 cells xenografted in athymic nude BALB/c mouse assessed as decrease in lung size at 5 and 20 mg/kg, ip administered 3 times per week starting 1 week prior to xenografting measured after 5 weeks relative to control; type: functional, organism-based; parameters: dose 20 mg/kg; in short: as §3
[24] = tested on: MDA-MB-231; test: Downregulation of MMP9 expression in human MDA-MB-231 cells at 0.5 to 1 uM after 12 hrs by Western blot analysis; type: functional, cell-based
[25] = tested on: MDA-MB-231; test: Upregulation of TIMP2 expression in human MDA-MB-231 cells at 1 to 3.5 uM after 12 hrs by Western blot analysis; type: functional, cell-based
[26] = tested on: MDA-MB-231; test: Upregulation of TIMP1 expression in human MDA-MB-231 cells at 0.5 to 1 uM after 12 hrs by Western blot analysis; type: functional, cell-based
[27] = molecular target: T1, NF-kappa-B inhibitor alpha (Homo sapiens); test: Inhibition of IkappaBalpha phosphorylation in human MDA-MB-231 cells at 5 to 20 uM after 12 to 24 hrs by Western blot analysis; type: cell-based

Chain of Focal adhesion kinase 1 (Homo sapiens) (Q05397 2-1052 limits assumed): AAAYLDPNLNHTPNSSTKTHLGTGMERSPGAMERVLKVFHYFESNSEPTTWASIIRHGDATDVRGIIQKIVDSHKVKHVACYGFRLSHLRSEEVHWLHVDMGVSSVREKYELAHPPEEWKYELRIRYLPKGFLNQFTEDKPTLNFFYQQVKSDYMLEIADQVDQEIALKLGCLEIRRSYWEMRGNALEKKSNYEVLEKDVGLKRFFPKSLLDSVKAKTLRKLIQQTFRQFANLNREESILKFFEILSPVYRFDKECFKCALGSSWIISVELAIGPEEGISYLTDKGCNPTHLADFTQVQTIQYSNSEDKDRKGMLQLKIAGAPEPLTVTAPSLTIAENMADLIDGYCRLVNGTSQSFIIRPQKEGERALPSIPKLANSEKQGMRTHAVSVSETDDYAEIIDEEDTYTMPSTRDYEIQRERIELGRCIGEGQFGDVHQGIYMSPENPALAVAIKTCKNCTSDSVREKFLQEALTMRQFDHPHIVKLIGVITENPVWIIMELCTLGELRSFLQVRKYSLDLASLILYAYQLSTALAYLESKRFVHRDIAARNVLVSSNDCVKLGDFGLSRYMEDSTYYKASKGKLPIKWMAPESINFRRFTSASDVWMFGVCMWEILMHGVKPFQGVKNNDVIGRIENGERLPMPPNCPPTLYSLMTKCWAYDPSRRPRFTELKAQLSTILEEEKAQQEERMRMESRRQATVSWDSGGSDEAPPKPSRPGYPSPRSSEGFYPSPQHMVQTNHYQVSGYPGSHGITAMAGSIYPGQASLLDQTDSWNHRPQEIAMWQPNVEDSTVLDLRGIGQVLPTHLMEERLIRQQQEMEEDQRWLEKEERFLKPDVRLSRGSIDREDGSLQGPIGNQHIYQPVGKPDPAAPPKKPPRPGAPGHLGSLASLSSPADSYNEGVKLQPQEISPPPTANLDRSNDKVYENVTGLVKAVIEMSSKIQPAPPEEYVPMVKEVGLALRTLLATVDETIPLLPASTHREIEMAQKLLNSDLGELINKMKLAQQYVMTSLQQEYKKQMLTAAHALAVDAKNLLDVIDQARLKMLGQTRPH
Chain of Mitogen-activated protein kinase; ERK1/ERK2 (Homo sapiens) (P27361 whole entry, looked up): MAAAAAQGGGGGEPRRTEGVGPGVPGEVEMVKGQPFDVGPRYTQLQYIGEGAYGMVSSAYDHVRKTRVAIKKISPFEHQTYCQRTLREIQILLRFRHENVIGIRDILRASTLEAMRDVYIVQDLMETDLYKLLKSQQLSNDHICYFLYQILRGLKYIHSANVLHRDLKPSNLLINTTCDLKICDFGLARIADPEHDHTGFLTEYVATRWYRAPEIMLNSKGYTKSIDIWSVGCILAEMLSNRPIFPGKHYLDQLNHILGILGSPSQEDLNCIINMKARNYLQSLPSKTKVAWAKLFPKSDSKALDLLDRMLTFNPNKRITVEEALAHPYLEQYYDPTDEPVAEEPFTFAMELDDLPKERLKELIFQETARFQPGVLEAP
Chain of Mitogen-activated protein kinase; ERK1/ERK2 (Homo sapiens) (P28482 whole entry, looked up): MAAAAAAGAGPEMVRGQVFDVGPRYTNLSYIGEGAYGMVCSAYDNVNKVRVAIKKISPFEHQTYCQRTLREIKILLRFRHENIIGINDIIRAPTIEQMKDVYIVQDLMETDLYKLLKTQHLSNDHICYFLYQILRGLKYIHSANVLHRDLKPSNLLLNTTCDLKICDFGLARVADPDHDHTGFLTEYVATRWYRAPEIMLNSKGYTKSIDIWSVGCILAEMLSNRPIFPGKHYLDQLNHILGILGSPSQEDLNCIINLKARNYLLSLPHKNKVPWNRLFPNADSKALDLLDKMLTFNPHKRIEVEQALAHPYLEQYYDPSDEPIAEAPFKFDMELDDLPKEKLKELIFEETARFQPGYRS
Chain of 72 kDa type IV collagenase (Homo sapiens) (P08253 110-660 limits assumed): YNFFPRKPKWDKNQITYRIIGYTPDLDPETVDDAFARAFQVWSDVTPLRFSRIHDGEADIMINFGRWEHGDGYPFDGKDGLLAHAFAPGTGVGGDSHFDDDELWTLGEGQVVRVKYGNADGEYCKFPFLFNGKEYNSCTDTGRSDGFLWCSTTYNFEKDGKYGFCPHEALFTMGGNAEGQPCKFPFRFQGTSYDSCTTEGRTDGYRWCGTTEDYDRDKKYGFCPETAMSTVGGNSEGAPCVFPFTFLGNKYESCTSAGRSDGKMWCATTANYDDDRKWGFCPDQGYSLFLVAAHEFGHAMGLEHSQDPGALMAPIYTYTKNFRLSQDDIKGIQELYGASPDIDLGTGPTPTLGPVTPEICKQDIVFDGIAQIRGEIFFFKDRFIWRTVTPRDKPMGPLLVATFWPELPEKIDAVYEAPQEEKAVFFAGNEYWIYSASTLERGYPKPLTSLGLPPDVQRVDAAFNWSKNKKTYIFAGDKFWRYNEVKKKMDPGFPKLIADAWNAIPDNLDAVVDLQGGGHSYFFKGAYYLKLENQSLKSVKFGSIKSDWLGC
Chain of Matrix metalloproteinase-9 (Homo sapiens) (P14780 whole entry): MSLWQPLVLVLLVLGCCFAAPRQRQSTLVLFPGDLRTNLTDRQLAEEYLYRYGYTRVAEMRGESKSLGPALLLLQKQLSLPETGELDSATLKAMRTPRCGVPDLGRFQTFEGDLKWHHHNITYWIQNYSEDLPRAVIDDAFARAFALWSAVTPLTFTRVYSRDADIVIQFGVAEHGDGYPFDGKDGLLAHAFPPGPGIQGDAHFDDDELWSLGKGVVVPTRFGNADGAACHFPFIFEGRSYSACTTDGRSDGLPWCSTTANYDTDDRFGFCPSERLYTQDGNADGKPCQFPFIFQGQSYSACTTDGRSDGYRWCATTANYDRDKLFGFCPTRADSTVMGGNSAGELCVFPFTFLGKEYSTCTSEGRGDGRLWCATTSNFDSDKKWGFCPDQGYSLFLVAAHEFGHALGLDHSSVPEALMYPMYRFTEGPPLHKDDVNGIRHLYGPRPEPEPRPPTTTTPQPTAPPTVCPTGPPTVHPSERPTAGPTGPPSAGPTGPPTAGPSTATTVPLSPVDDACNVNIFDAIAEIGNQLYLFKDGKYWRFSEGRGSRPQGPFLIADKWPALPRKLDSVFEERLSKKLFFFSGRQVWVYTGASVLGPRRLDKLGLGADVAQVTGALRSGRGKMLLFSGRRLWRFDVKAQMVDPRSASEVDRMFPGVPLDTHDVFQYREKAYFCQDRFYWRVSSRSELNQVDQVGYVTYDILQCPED

COc1cccc(-c2cc(=O)c3ccccc3o2)c1N
active: Activity [1] | Activity [2]

S=C(S)N1CCCC1
active: Activity [3] | Activity [4]

O=c1oc2cc(O)cc(O)c2c2oc3cc(O)c(O)cc3c12
active: Activity [5] | Activity [6] | inhibition [7] Dose-dependent effect | inhibition [8] | inhibition [9] | Activity [10] | Activity [11] | inhibition [12] Dose-dependent effect | Activity [13] | inhibition [14] | inhibition [15] | Activity [16] | inhibition [17] | Activity [18] | Activity [19] | Activity [20] Dose-dependent effect | Activity [21] | inhibition [22] Dose-dependent effect | Activity [23]

COc1cc(O)c2c(c1)oc(=O)c1c3cc(O)c(O)cc3oc21
active: Activity [5] | Activity [24] | inhibition [7] Dose-dependent effect | inhibition [8] | Activity [11] | inhibition [12] Dose-dependent effect | Activity [13] | Activity [16] | inhibition [17] | Activity [25] | Activity [20] Dose-dependent effect | Activity [26] | inhibition [27] | inhibition [22] Dose-dependent effect
